Fewer inactive variants are shown than the library holds.
B1: tRNA (parent)
chain: GUUCCGUUGGCGUAAUGGUAACGCGUCUCCCUCCUAAGGAGAAGACUGCGGGUUCGAGUCCCGUACGGAACG

Variants of: B1
Experiment: yeast fitness relative to wild type (ratio to wild type); higher = fitter; tRNA-Arg(CCU), competitive growth, 37 C, YPD
Summary of the method: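 A pool of Saccharomyces cerevisiae strains, each with a tRNA-Arg(CCU) gene variant at the native genomic locus, was competed in YPD at 37°C for 24 hours across six parallel replicates. The variants had been chemically synthesised at a 3% per-site mutation rate over 69 sites, and gene amplicons before and after competition were read by 100-nucleotide paired-end sequencing. Darwinian fitness relative to wild type rested on changes in genotype frequencies. Genotypes required ≥ 100 starting reads, and estimates < 0.5 were set to 0.5.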

| Variant | yeast fitness |
| --- | --- |
| U7C U35G U64C A70G | ≤ 0.5 |
| U7C G67U | 0.847 |
| U7C G67A | 0.863 |
| U7G C27A A36C A42U U64G | 0.528 |
| U8A C31G C55U G67C | ≤ 0.5 |
| U8A C11U G25C G39C A45U | ≤ 0.5 |
| U8A A42C G52C | ≤ 0.5 |
| U7G G67C | 0.856 |
| U8A C27A A37U A57U | ≤ 0.5 |
| U7G C27A A36C A42U U64G A70U | ≤ 0.5 |
| U7G A14G U35G A43G | 0.557 |
| U7G C60U G63C | 0.585 |
| U7G C27U A57C A70U | ≤ 0.5 |
| U7C U13A C24U G51A U59A A65C | 0.642 |
| U7G C30A A69C | 0.798 |
| U7G G58A | 0.942 |
| U7G A15U A45C C46U G56A G67C | ≤ 0.5 |
| U8A C33G A42U A43U C49U A65C G68C | ≤ 0.5 |
| U8A C11U A15G G63C | ≤ 0.5 |
| U7G A20G U32G A43C A45U | ≤ 0.5 |
| U7G A20C G41A G50A C60U C66G | ≤ 0.5 |

| Variant | yeast fitness |
| --- | --- |
| U7G A37U A70U | 0.542 |
| U8A A14G C24G A45C | 0.632 |
| U7G C22A | 0.653 |
| U7G C22G | 0.726 |
| U7G U13C A37U C60G | ≤ 0.5 |
| U7G A42G | 0.837 |
| U8A A14U A42G | ≤ 0.5 |
| U7C U32A | 0.761 |
| U7G C24G C27U C29A | 0.6 |
| U7G C49U A65G | 0.83 |
| U8A C11U A20C A70U | ≤ 0.5 |
| U7G G12C G23C C29G | 0.739 |
| U7G A40C C55G | 0.591 |
| U7G C46U C60A G67A | ≤ 0.5 |
| U7G G48A A69C | 0.697 |
| U7G C11G C34U G41A C49U | ≤ 0.5 |
| U8A A21C C29A G39A U54G G58C | ≤ 0.5 |
| U7G C30G G56A | 0.505 |
| U7G A20G C60U C61G | ≤ 0.5 |
| U7C U47G | ≤ 0.5 |
| U7G G10C C33U U53G C60A G68U A69C | 0.776 |

| Variant | yeast fitness |
| --- | --- |
| U7C U28A G48C C62U A70C | ≤ 0.5 |
| U8A C11U G25C G39C | ≤ 0.5 |
| U7G C34G A43U | 0.661 |
| U8A A14C C31A G41C C49A G56A G63A G67A | ≤ 0.5 |
| U7G C49G | 0.729 |
| U7G C49U | 0.957 |
| U8A C24U A40U A42C A45U C49U | ≤ 0.5 |
| U7G G18A G48A | ≤ 0.5 |
| U7G C29A A69G | ≤ 0.5 |
| U7G A21U C30U A40C | ≤ 0.5 |
| U7G A37U G50C | ≤ 0.5 |
| U7G A65G | 1.03 |
| U7G C33G | 0.654 |
| U7G C33U | 0.749 |
| U7G G12A G25A C33G C62U | ≤ 0.5 |
| U7G G48A | 0.847 |
| U7C U59C | 0.846 |
| U8A G9A A37U C46U C61U C66U | ≤ 0.5 |
| U7G C31U | 0.98 |
| U8A A20C C62A | ≤ 0.5 |
| U7G C22U G51C G58A | ≤ 0.5 |

| Variant | yeast fitness |
| --- | --- |
| U8A C61A A65U | 0.554 |
| U8A A65C A70U | 0.525 |
| U7G U35G | 0.536 |
| U7G U54C C66A | ≤ 0.5 |
| U7G A36G A45G C49U | 0.641 |
| U8A A20U C31U A45G | ≤ 0.5 |
| U8A A42U | 0.833 |
| U8A A42U C62G | ≤ 0.5 |
| U7G G12A G25A C33G G58A G67A | ≤ 0.5 |
| U7C U28A C31U C55G C66U | ≤ 0.5 |
| U7C G68C | 0.876 |
| U8A C34G | ≤ 0.5 |
| U7G C30A A65C | 1.06 |
| U8A C34U U35A C46U A70U | ≤ 0.5 |
| U8A C31U C60A C62G A70C | ≤ 0.5 |
| U7G U28C U59C U64C A70C | ≤ 0.5 |
| U8A A42U C62A A70C | ≤ 0.5 |
| U8A A20G C33A A57G | ≤ 0.5 |
| U7C U32C A45U G67A | ≤ 0.5 |
| U8A C33U G67A | ≤ 0.5 |
| U7G A14G C22U G38A C55A G67A | ≤ 0.5 |

Reference: the RNAGym collection of RNA variant scans (doi:10.1126/science.aae0568)
